High-throughput results as filed in PubChem BioAssay.
Hits are enriched below; roughly 2.2% of the tested compounds scored in any of these assays.
Ecoli rRNA inh = inhibitors of bacterial rRNA selective over humanized ribosomes. E. coli WT GFP vs humanized-ribosome RFP mutants, fluorescence, 24 h; hits give low values; DMSO median 0, no signal -100. 1.6% of 350,000 active. GFP signal change (wild-type ribosome), % (no concentration beside the values);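 active = significant combined selectivity score with lowered wild-type GFP, culture density cut under 30%, mutant RFP and density less affected; inactive = any of these conditions unmet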
Env fusion inh = inhibitors of HIV Env-mediated cell fusion. HeLa-JRFL Env/CEM21 cell fusion, luciferase. inhibition, % at 12.3 µM. 1.1% of 360,000 active. AID 651610;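 active = mean replicate inhibition score of at least 50 and every replicate individually at or above 50; inconclusive = only one of the two criteria met; inactive = mean below 50 and not all replicates reaching 50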;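 note: 0% = plate neutral controls and 100% = maraviroc near 300 nM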
PvdQ acylase = blocks Pseudomonas aeruginosa PvdQ acylase activity | inhibition, % at 10 µM | purified PvdQ acylase, fluorescence plate reader | 0.063% of 340,000 active | AID 488965; in the data active = inhibition above about 30%, passing the limit was not always enough; inconclusive = no clear call, values can overlap the other calls;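 note: 0% = vehicle neutral wells and 100% = reference inhibitor wells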
PDI turbidity = PDI (human) enzyme inhibition; P07237; 0.052% of 350,000 active; PDI insulin aggregation turbidity, A650, 90 min; AID 588391; inhibition, % at 10 µM;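 active = mean inhibition across replicates of 30% or more, whatever share of single replicates reach that level; inconclusive = mean inhibition below 30% while every single replicate reaches 30%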
ERp5 block = inhibitors of human ERp5 | ERp5 insulin aggregation, absorbance 650 nm, 90 min | inhibition, % at 9.99 µM | 0.05% of 350,000 active;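 active = mean replicate inhibition above about 25%, with every replicate also reaching it, limit read from the data, passing the limit was not always enough; inconclusive = only one of those two criteria met; inactive = neither criterion met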
Target sequence (Q15084 whole entry, looked up): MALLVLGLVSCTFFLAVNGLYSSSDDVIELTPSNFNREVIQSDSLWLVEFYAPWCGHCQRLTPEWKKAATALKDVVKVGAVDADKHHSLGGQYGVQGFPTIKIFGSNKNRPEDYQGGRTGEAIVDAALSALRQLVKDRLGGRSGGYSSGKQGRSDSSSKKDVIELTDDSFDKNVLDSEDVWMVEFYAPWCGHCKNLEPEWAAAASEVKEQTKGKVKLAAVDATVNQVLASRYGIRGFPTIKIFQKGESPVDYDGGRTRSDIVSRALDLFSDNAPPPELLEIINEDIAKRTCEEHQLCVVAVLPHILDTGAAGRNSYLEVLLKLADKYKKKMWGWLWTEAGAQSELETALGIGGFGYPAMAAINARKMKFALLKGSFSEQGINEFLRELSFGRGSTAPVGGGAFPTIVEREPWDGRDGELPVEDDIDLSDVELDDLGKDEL
FN deposition inh = fibronectin deposition inhibition; AID 743247; inhibition, % at 12.6 µM; AH1F fibroblasts, Alexa488-fibronectin deposition fluorescence, overnight; 0.086% of 350,000 active;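 active = mean inhibition across replicates of 30% or more, regardless of how many single replicates reach that level; inconclusive = mean under 30% yet at least half of replicates reach 30%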;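 note: positive control wells lacked labelled fibronectin entirely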
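Measured by – fluorescence 485/525 nm · System – AH1F fibroblast monolayer, labelled fibronectin deposition · Amount – 10000 cells per well · Buffer or medium – serum-reduced DMEM (2% serum) · Doses – single dose, pinned · Also added – fluorescent fibronectin at 24 nM final · Schedule – 1 h cell attachment, overnight exposure to compound and label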
* hit, by the source's call; ? = inconclusive; / = no result given; [ ] = dose if it differs, or a comment.

SMILES | Ecoli rRNA inh | Env fusion inh | PvdQ acylase | PDI turbidity | ERp5 block | FN deposition inh
COc1ccc(-c2cc(=O)oc3c(C)c(O)ccc23)cc1 | 1.8 | 71.5* | -10.9 | 14.8 | 1.7 | -3.2
Fc1ccc(-c2nc3ccncc3[nH]2)cc1 | / | -36.7 | -17.3 | -2.2 | / | -15.2
C[C@@H]1CN([C@H](C)CO)S(=O)(=O)c2ccc(C#CC3CC3)cc2O[C@H]1CN(C)C(=O)c1cccc(F)c1 | -31.1 | / | / | / | -0.9 | /
CCCCN(CC)Cc1ccc(CNC(=O)Nc2ccc(Cl)cc2)o1 | 5.6 | 9.8 | -10.2 | -4.4 | -2.8 | 31.2*
Nc1ccc(C(=O)Nc2ccc3nc(-c4ccncc4)[nH]c3c2)cc1 | -33.0* | -22.7 | -4.5 | -4.6 | 0.9 | 6.8
O=C(Nc1cccc(F)c1)N[C@H]1CC[C@@H](CCNS(=O)(=O)c2cccc(Cl)c2)O[C@H]1CO | 1.9 | 95.6*[16.7 µM] | / | / | -0.5 | /
O=C(N[C@H]1CC[C@@H](CCNC(=O)C2CC2)O[C@@H]1CO)c1ccccn1 | -0.6 | -11.5[16.7 µM] | / | / | -0.2 | -8.6
O=C(Nc1ccc(Cl)c(Cl)c1)Nn1cnnc1 | -22.1* | 18.3 | -27.5 | -0.5 | -0.6 | 7.3
CCOc1ccc(C(=O)Nc2ccccc2-c2ccccc2)cc1Cl | / | -47.7 | -8.5 | 1.4 | / | /
O=C(Nc1cccc(F)c1)N[C@@H]1CC[C@H](CCNS(=O)(=O)c2cccc(Cl)c2)O[C@H]1CO | -6.3 | 67.0*[16.7 µM] | / | / | -2.1 | /
Cc1cccc(CNc2ncnc3ccc(-c4ccc5c(c4)OCCO5)cc23)c1 | -20.9 | 80.3* | 9.3 | -5.8 | -4.8 | 2.6
OC[C@H]1O[C@@H](n2cnc3c(NCc4ccco4)ncnc32)[C@H](O)[C@@H]1O | / | -5.5 | -3.5 | 4.0 | 3.0 | 2.1
CC(C)c1cc(C(C)C)c(S(=O)(=O)N2CCNCC2)c(C(C)C)c1 | -43.8* | -13.3 | -2.1 | -3.6 | -1.1 | -18.9
N/C(=N\OC(=O)Cc1ccccc1)c1cccnc1 | / | -56.0 | -5.0 | -1.2 | / | -9.0
C[C@@H]1CN([C@@H](C)CO)S(=O)(=O)c2ccc(-c3ccccc3)cc2O[C@H]1CN(C)Cc1ccccc1 | 6.5 | 55.2*[16.7 µM] | / | / | / | -8.1
O=C(C[C@H]1C[C@H]2c3cc(NC(=O)CC4CC4)ccc3O[C@H]2[C@@H](CO)O1)NCC(F)(F)F | 2.9 | 18.3[16.7 µM] | / | / | -7.7 | -12.7
O=C(CCCSc1nc2ccccc2s1)NCc1ccc2c(c1)OCO2 | -27.5* | 30.7 | -11.4 | 4.6 | -0.7 | -12.2
CC(C)CN(C(=O)c1ccc(S(=O)(=O)N2CCCCC2)cc1)C1CCS(=O)(=O)C1 (stereo unspecified) | 12.5 | 69.7* | -4.0 | -2.2 | -3.1 | -2.2
COc1cccc(S(=O)(=O)Nc2ccc3c(c2)C(=O)N(C)[C@@H]2CC[C@@H](CC(=O)O)O[C@H]2CO3)c1 | 1.8 | -27.7[16.7 µM] | / | / | / | -4.2
CCOc1cc(/C=C/C(=O)OCC(=O)NC2CCS(=O)(=O)C2)ccc1OCc1ccccc1 (stereo unspecified) | -28.4* | 15.7 | 1.6 | -4.0 | -4.3 | /
CCOCC(=O)Nc1nc2ccc(C)cc2s1 | / | / | 32.4* | -1.9 | / | /
C[C@@H](Oc1ccccc1)c1nnn(Cc2ccccc2)c1-c1c([C@@H](C)Oc2ccccc2)nnn1Cc1ccccc1 | 5.8 | 73.1* | / | / | -1.5 | -11.6
Cc1nc2c(-c3ccc(F)cc3)c(C)nn2c(C)c1CCC(=O)Nc1ccccc1 | 2.7 | 63.3* | 7.9 | 0.1 | -3.8 | 2.1
Cc1cccc(C(=O)Nc2ccc(NC(=O)c3cccc(C)c3)cc2)c1 | 5.3 | 7.8 | / | 4.6 | 2.4 | 1.9
COc1cc(OCC(=O)NC(C)C)cc2c1C(=O)O[C@@H](C)CCCC(=O)CCCCC2 | 7.1 | 72.7* | -18.5 | -3.0 | 2.1 | 2.9
SMILES | Ecoli rRNA inh | Env fusion inh | PvdQ acylase | PDI turbidity | ERp5 block | FN deposition inh
CCn1c(-c2c[nH]c3ccccc23)n[nH]c1=S | -20.4* | / | -10.3 | -5.9 | 5.0 | /
CCc1ccc2nc(N(CCCN(C)C)C(=O)c3ccc(S(=O)(=O)N4CCc5ccccc5C4)cc3)sc2c1 | -25.1* | 22.8 | 1.3 | 12.9 | 0.1 | 16.3
C[C@H](CO)N1C[C@H](C)[C@@H](CN(C)Cc2ccc(Oc3ccccc3)cc2)Oc2c(NC(=O)Cc3ccccc3)cccc2C1=O | 5.8 | / | / | / | / | /
COc1ccc2c3c([nH]c2c1)[C@@H](CO)N(C(=O)c1ccc(F)cc1)CC31CN(C)C1 | 0.8 | / | / | / | / | /
C[C@H](CO)N1C[C@H](C)[C@@H](CN(C)Cc2ccccc2)Oc2ccc(NC(=O)Nc3cccc4ccccc34)cc2CC1=O | 1.8 | 6.9[16.7 µM] | / | / | -2.5 | /
COCC(=O)Nc1ccc2c(c1)C(=O)N(C)C[C@@H](OC)[C@@H](C)CN(C(=O)C1CCCC1)[C@@H](C)CO2 | -1.1 | / | / | / | 0.6 | 7.5
Cc1cc(-n2c(C)cc(C(=O)CSc3ncnc4ccccc34)c2C)no1 | / | 51.2* | 4.0 | 2.4 | / | 6.7
COc1ccc2[nH]c(=O)c(CN(Cc3cccs3)Cc3nnnn3Cc3ccccc3)cc2c1 | / | 98.2* | 3.9 | -3.2 | / | -3.5
C[C@@H]1CN([C@H](C)CO)C(=O)c2cc(NS(=O)(=O)c3ccccc3)ccc2O[C@@H](C)CCCCO[C@@H]1CN(C)S(=O)(=O)c1cn(C)cn1 | -0.7 | 8.0[16.7 µM] | / | / | 2.2 | -9.7
CN1C(=O)c2cc(NS(C)(=O)=O)ccc2OC[C@H]2O[C@H](CC(=O)O)CC[C@H]21 | 1.1 | / | / | / | 9.6 | -4.3
Cc1cccc(NC(=S)NNC(=O)c2csc3c2CCC(C)C3)c1 (stereo unspecified) | -40.2* | / | 5.7 | 0.2 | -5.2 | /
COC(=O)c1cc2oc3ccccc3c2n1CC(=O)N1CCCc2ccccc21 | / | -93.4 | 2.3 | 12.7 | / | 4.4
COCCCNC(=S)N1CCN(c2ccc([N+](=O)[O-])cc2)CC1 | / | 17.2 | 2.1 | -3.7 | / | -0.8
O=c1oc2ccccc2c(Cl)c1CN1CCCCC1 | -18.6 | 12.9 | -4.9 | 3.8 | 6.7 | 9.0
COc1ccc(CNC(=O)C[C@@H]2CC[C@H](NS(=O)(=O)c3cccc(OC)c3)[C@H](CO)O2)cc1 | -0.1 | -0.7[16.7 µM] | / | / | -5.2 | /
CCN1[C@@H]2c3ccc(-c4cccc(F)c4)c(=O)n3C[C@H]1[C@H](CO)[C@H]2C(=O)NCC1CC1 | 0.9 | / | / | / | 5.0 | /
O=C(N/N=C/c1ccco1)c1cc(-c2ccc(Cl)s2)[nH]n1 | -25.7* | -2.4 | -1.7 | 2.3 | 2.4 | -3.8
O=C1CC(c2ccc(O)cc2)Oc2ccccc21 (stereo unspecified) | -16.1 | -65.6 | -5.3 | 10.9 | -1.3 | 6.7
Cn1c(CO)cnc1SCC(=O)c1ccc(F)cc1 | -5.0 | -8.3 | 1.9 | -1.4 | 1.9 | 2.8
